# KCNQ1 act – potentiates or activates the human KCNQ1 potassium channel; AID 2648; P51787; B-score at 10 µM; CHO-K1 KCNQ1, thallium flux FluxOR fluorescence; stronger effect = higher value; actives 0.35% (n = 310,000);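 active = fluorescence ratio B-score, a plate-corrected score, at least three library SD, with initial intensity B-score within 5 SD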
# Target sequence (P51787 whole entry, looked up): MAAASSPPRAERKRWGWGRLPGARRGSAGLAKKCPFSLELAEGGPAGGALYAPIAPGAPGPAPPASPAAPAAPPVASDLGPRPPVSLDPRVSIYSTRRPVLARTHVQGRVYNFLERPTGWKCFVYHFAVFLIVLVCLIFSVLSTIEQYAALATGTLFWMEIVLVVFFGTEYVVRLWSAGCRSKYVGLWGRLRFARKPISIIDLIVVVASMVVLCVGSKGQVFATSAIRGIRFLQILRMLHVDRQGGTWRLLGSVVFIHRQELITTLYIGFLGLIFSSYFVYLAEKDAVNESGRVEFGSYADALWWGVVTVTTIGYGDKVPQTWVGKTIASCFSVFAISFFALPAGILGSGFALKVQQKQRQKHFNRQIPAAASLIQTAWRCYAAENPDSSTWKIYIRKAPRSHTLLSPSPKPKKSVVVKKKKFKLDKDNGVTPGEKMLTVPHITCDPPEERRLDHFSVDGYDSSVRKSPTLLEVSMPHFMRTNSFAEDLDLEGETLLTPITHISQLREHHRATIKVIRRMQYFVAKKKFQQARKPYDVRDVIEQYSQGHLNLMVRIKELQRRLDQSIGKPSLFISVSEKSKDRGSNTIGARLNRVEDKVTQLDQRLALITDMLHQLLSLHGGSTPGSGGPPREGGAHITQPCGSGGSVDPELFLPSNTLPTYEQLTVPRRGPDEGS
#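 Schedule – 37 °C overnight plating, 90-min dark dye load, 20-min compound pretreatment · System – stable KCNQ1 CHO-K1 line · Probe or stimulus – thallium- and potassium-containing depolarizing buffer · Measured by – kinetic FluxOR fluorescence, 10 s baseline plus 110 s post-stimulus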
# hERG protect – compounds protecting human hERG from proarrhythmic drug block. CHO-hERG, FluxOR thallium flux, dofetilide IC70 present. AID 1511. actives 0.51% (n = 310,000). activation (rescue from dofetilide block), less the hit threshold, % at 10 µM;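 active = activation above the mean of controls blocked by dofetilide plus 5 SD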;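 note: thallium influx through hERG after potassium depolarization seen as dye fluorescence rise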
# KCNK3 block – human KCNK3 channel inhibition, primary screen | O14649 | actives 0.84% (n = 340,000) | CHO-KCNK3 thallium flux, FluxOR fluorescence; stronger effect = lower value | AID 602410 | B-score at 10 µM;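 active = B-score under library mean minus 4 SD, starting fluorescence ratio at most library mean plus 5 SD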;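 note: more negative B-score means stronger inhibition of thallium flux through KCNK3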
# KCNK9 inh – blocks the human KCNK9 two-pore domain potassium channel. Q9NPC2. actives 1.2% (n = 310,000). AID 488922. B-score at 10 µM. HEK293 KCNK9, FluxOR thallium flux fluorescence; stronger effect = lower value;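 active = ratio B-score over 3 SD below the library mean, with starting fluorescence within 5 SD of its mean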;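 note: negative B-score means less thallium flux so channel inhibition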
# KCNQ1 block – blocks the human KCNQ1 potassium channel | P51787 | CHO-K1 KCNQ1, FluxOR thallium flux fluorescence; stronger effect = higher value | B-score at 10 µM | actives 1.3% (n = 310,000) | AID 2642;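 active = compounds whose thallium flux B-score, printed positive for inhibition, exceeds three library SD while starting fluorescence stays within three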;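 note: channel opened by potassium depolarization with thallium stimulus after 20 min compound exposure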
# KCNQ1 block val – confirmation of human KCNQ1 potassium channel inhibitors; shares compounds with KCNQ1 block; KCNQ1 cell line, FluxOR thallium flux fluorescence; inhibition, % at 10 µM; actives 93% (n = 1,600); AID 588353;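 active = primary screen active, with duplicate mean exceeding buffer control mean plus 3 SD of buffer wells, cut at about 28% in these data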;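 note: 0% = buffer control ratio and 100% = XE991 inhibitor control ratio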
# CHO KCNQ1 ctr – KCNQ1 inhibitor counter-screen hit in parental CHO cells. actives 21% (n = 1,600). parental CHO-K1, FluxOR thallium flux fluorescence ratio; stronger effect = lower value; zero means no signal rise above baseline. AID 588366. fluorescence ratio (Tl flux) at 10 µM. shares compounds with KCNQ1 block;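 active = mean of duplicate thallium-flux fluorescence ratios in parental host cells more than 5 SD below the buffer control mean, cut at about 0.38 in these data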;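 note: ratio is peak minus minimum fluorescence divided by baseline fluorescence; actives read low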
# KCNQ1 ephys val – human KCNQ1 inhibition validated by electrophysiology; shares compounds with KCNQ1 block; KCNQ1-CHO cells, automated patch clamp current; calls only at 10 µM; actives 20% (n = 490); AID 624120;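 active = KCNQ1 current drop exceeding 3 SD of negative control wells, seen in both duplicate runs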;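 note: steady state current during a 2 s step from -80 to +40 mV; negative values mean current inhibition and positive values mean potentiation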
# KCNQ2 inh – KCNQ1 inhibitor that also blocks rat KCNQ2 channel; shares compounds with KCNQ1 block; KCNQ2 cells, FluxOR thallium flux fluorescence; inhibition, % at 10 µM; actives 71% (n = 1,600); AID 651746;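 active = mean percent inhibition of the KCNQ2 thallium signal more than 5 SD above the buffer-only control wells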;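 note: KCNQ2 expressed in CHO cells; 0% = buffer control wells and 100% = XE-991 inhibitor control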
# KCNQ1 KCNE1 spec – KCNQ1 inhibitor that also blocks human KCNQ1/KCNE1 channel; actives 77% (n = 1,600); AID 652147; shares compounds with KCNQ1 block; inhibition, % at 10 µM; KCNQ1/KCNE1 cells, FluxOR thallium flux fluorescence;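 active = mean percent inhibition of duplicate wells above the buffer-only control mean plus 3 SD of those controls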;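 note: 0% = buffer only wells and 100% = XE-991 inhibitor control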
# Active calls of the source: *; i = inactive; . = no result given; + = active, no number. Rows were chosen to be rich in hits. Some 3.1% of all compounds tested hit in one or more screens of this group.
SMILES,KCNQ1 act,hERG protect,KCNK3 block,KCNK9 inh,KCNQ1 block,KCNQ1 block val,CHO KCNQ1 ctr,KCNQ2 inh,KCNQ1 KCNE1 spec,others
O=C(NC1CCCCC1)N1CCCc2ccccc21,i,-9.6,i,i,i,.,.,.,.,
CCOC(=O)C(=NCCCN(C)C)NNc1ccc(Br)cc1,i,-6.0,i,i,i,.,.,.,.,
O=c1[nH]c2c(=O)[nH]cnc2nc1-c1ccccc1,i,-5.2,i,i,i,.,.,.,.,
COC(CNC(=O)c1ccc2c3c(onc13)-c1ccccc1C2=O)OC,i,-46.4,i,i,6*,+,0.0865*,i,i,
NC(=O)c1cc2ccc(O)cc2oc1=NCc1ccccc1,i,-59.5,i,i,31*,+,0.048*,i,i,
Cc1ccc(S(=O)(=O)N2CCC[C@H]2C(=O)OCCN2C(=O)c3ccccc3C2=O)cc1,.,.,i,.,.,.,.,.,.,
COc1ccc(Nc2cc(C)nc(NCc3ccccc3)n2)cc1,i,-28.0,i,i,8*,124.0*,0.373*,89.0%*,97.5%*,
CCOc1ccc(Nc2cc(=O)[nH]c(=O)[nH]2)cc1,i,-9.5,i,i,i,.,.,.,.,
CCOC(=O)c1c(C)nn(-c2ccc(NC(=O)CSCC(=O)O)cc2)c1C,i,-3.8,i,i,i,.,.,.,.,
CCOC(=O)C1CCN(c2ncnc3c2oc2ccc(Cl)cc23)CC1,i,-13.6,i,i,7*,62.5*,0.545,94.3%*,i,
CC1=CC=CC2=NC(=O)CC(C)(C(=O)N(CC(=O)NC3CCCC3)c3ccc(F)cc3)N12 (stereo unspecified),i,-2.4,i,i,i,.,.,.,.,
S=C(NCc1ccc(Cl)c(Cl)c1)NCc1ccco1,i,-11.9,i,i,6*,70.5*,0.485,i,104.5%*,
COC(=O)CSc1nc(N)c(C#N)c(-c2ccco2)c1C#N,i,-18.3,i,i,i,.,.,.,.,
COc1cccc(/C=C(/C#N)c2ccc(F)cc2)c1OCc1cccc(C(=O)O)c1,i,-3.9,i,i,i,.,.,.,.,
CCOc1ccccc1NC(=O)CSc1nnc(CCC(=O)Nc2ccccc2F)n1C,i,-9.8,i,i,i,.,.,.,.,
CN(C)C(CNc1ncnc2sccc12)c1cccs1 (stereo unspecified),i,-20.3,i,i,i,.,.,.,.,
O=C(CSc1nc(-c2ccccc2)cc(=O)[nH]1)N1CCOCC1,i,-1.1,i,i,i,.,.,.,.,
Cc1ccc(-n2cc(-c3ccccc3)c3c(N4CCOCC4)ncnc32)cc1,i,-12.2,i,i,12*,94.5*,0.423,106.7%*,134.0%*,KCNQ1 ephys val=i
COc1ccc(-c2cc(CCC(=O)N3CCN(c4cc(C)ccc4C)CC3)on2)cc1,.,.,i,.,.,.,.,.,.,
COc1cccc(C(=O)NCCSCc2c(F)cccc2Cl)c1,i,-8.5,i,i,i,.,.,.,.,
CCOc1ccc(Nc2nc(NCC3CCCO3)c3ccccc3n2)cc1 (stereo unspecified),i,-30.5,i,i,11*,134.5*,0.392,80.7%*,131.5%*,KCNQ1 ephys val=i
CCC(C)(C)c1ccc(OCC(=O)Nc2ccncc2)cc1,i,-23.2,i,i,8*,138.5*,0.435,92.0%*,72.0%*,KCNQ1 ephys val=i
COc1ccc(NC(=O)c2c(Nc3ccccc3)sc(C(=O)c3ccc(F)cc3)c2N)cc1,i,-6.3,i,i,i,.,.,.,.,
CN(CC(=O)Nc1ccccc1C(F)(F)F)C(=O)CSc1nc(N)cc(N)n1,.,.,i,.,.,.,.,.,.,
COc1cccc(NC(=O)N2C3CCCC2CC(NC(=O)C(C)(C)C)C3)c1 (stereo unspecified),i,-1.9,i,i,i,.,.,.,.,
SMILES,KCNQ1 act,hERG protect,KCNK3 block,KCNK9 inh,KCNQ1 block,KCNQ1 block val,CHO KCNQ1 ctr,KCNQ2 inh,KCNQ1 KCNE1 spec,others
C/C(O)=c1/ccc2cccc3nc(C)nc1c23,i,-27.9,i,i,8*,117.0*,0.245*,i,i,
O=C(CSC1=NS(=O)(=O)c2ccccc21)Nc1ccccc1,i,-23.7,i,i,7*,78.5*,0.4,85.3%*,122.0%*,
CCOc1ccccc1OCCN1CCCC1,i,-0.9,i,i,i,.,.,.,.,
NC1=NC[C@H](c2ccccc2)N1CCCCC1CCCCC1,i,-14.8,i,i,9*,116.5*,0.396,120.3%*,87.5%*,KCNQ1 ephys val=+
COc1ccc(-c2cc(C)no2)cc1S(=O)(=O)NCc1ccc(OC(C)C)cc1,i,-8.3,i,i,i,.,.,.,.,
CC(C)CCN1C(=O)c2cccc3c(N)ccc(c23)C1=O,i,-42.1,i,i,24*,+,0.0055*,i,i,
COc1ccc(S(=O)(=O)NCCC(=O)OCC(=O)NC2CC2)cc1,.,.,i,.,.,.,.,.,.,
CCN(CCCNC(=O)c1nn(C)c2c1CS(=O)(=O)c1ccccc1-2)Cc1ccccc1,i,-9.1,i,i,i,.,.,.,.,
CCOc1ccc(/C=C2\SC(=S)N(N3C(=O)C4CC4C3=O)C2=O)cc1 (stereo unspecified),i,-5.7,i,i,i,.,.,.,.,
CCSc1nnc(-c2sc3nnc(-c4ccccc4)c(-c4ccccc4)c3c2N)o1,i,-27.0,i,i,14*,+,0.138*,i,i,
S=C(NCCc1ccccc1)NCc1cccc(Cl)c1,i,-5.2,i,i,9*,62.0*,0.506,104.0%*,46.5%*,
Cc1c2ccccc2nc2c(F)c(NCCO)c(F)c(F)c12,i,-23.7,i,i,6*,177.5*,0.151*,i,i,
CCc1ccc(CNC(=O)c2cc3c(C)nc4ccccc4c3o2)cc1,i,-20.0,i,i,8*,140.5*,0.245*,113.3%*,+,
